Published values from different studies.
Compare with care: the assays were run in different laboratories.
ADRB3: Beta-3 adrenergic receptor (ADRB3, Homo sapiens, UniProt P13945)

O=C(Nc1cccnn1)N1CCN([C@@H]2CCOc3cc(C(F)(F)F)ccc32)CC1 — inhibition (Prostaglandin E2 receptor EP2 subtype (PTGER2, Homo sapiens, UniProt P43116); cell-free assay; 20 µM): -13%
COc1ccc(S(=O)(=O)N2CCCCC2)cc1C — inhibition (Thyrotropin-releasing hormone receptor (TRHR, Homo sapiens, UniProt P34981); ligand displacement; radioligand; 10 µM): < 30%
COCc1c(-c2cc3cc(C)cc(OC)c3s2)c2c(N)ncnn2c1CN1CCNC(=O)C1 — inhibition (ADRB3; ligand displacement; radioligand; 10 µM): 9%
COc1cc(Nc2ncc(F)c(Nc3ccc4c(n3)NC(=O)C(C)(C)O4)n2)cc(OC)c1OC — inhibition (Casein kinase I isoform alpha-like (CSNK1A1L, Homo sapiens, UniProt Q8N752); binding; competition with immobilised ligand; 10 µM): 0%
C[C@H](C(=O)N[C@H]1COc2ccccc2[C@@H]1S(C)(=O)=O)c1ccc(F)cc1 — inhibition (Adenosine receptor A2b (ADORA2B, Homo sapiens, UniProt P29275); cell-free assay; 10 µM): 9%
COC(=O)NCCc1c(C(O)c2ccccc2)[nH]c2ccc(OC)cc12 (stereo not shown) — inhibition (Calmodulin-1 (CALM1, Homo sapiens, UniProt P0DP23); enzyme activity; inhibitor; 50 µM): 40 to 50%
CC(C)C[C@H](NC(=O)[C@H](Cc1ccccc1)NC(=O)c1cnccn1)B(O)O — inhibition (Lysosomal Pro-X carboxypeptidase (PRCP, Homo sapiens, UniProt P42785); enzyme activity; inhibitor; 33 µM): 77.9%
C#Cc1n[nH]c2c(-c3cn([C@@H](C)c4ccccc4)c(=O)[nH]c3=O)cc(F)cc12 — inhibition (Tyrosine-protein kinase JAK1 (JAK1, Homo sapiens, UniProt P23458); enzyme activity; inhibitor; 0.1 µM): -1.2%
c1ccc(C(NCCNC(c2ccccc2)c2ccccc2)c2ccccc2)cc1 — inhibition (ADRB3; cell-free assay; 10 µM): 59%
COc1ccc(N=Nc2ccc3[nH]cc(CCN(C)C)c3c2)cc1 — inhibition (5-hydroxytryptamine receptor 4 (HTR4, Homo sapiens, UniProt Q13639); ligand displacement; radioligand; 10 µM): < 50%
C#Cc1n[nH]c2c(-c3cn(C(C)c4ccccn4)c(=O)[nH]c3=O)cc(F)cc12 (stereo not shown) — inhibition (Dual specificity protein kinase CLK2 (CLK2, Homo sapiens, UniProt P49760); enzyme activity; inhibitor; 1 µM): 1.9%
Cn1cc(-c2cc(F)cc(N3CCn4c(cc5c4CCCC5)C3=O)c2CO)cc(Nc2ccc(N3CCN(C4COC4)CC3)cn2)c1=O — inhibition (Tyrosine-protein kinase Tec (TEC, Homo sapiens, UniProt P42680); enzyme activity; inhibitor; 0.1 µM): -3%
CCOC(=O)c1ccc(OC(=O)CCCCCNC(=N)N)cc1 — inhibition (Collagenase 3 (MMP13, Homo sapiens, UniProt P45452); enzyme activity; inhibitor; 10 µM): 13%
